Results as given in ChEMBL document CHEMBL4130504, “Discovery of new indomethacin-based analogs with potentially selective cyclooxygenase-2 inhibition and observed diminishing to PGE2 activities” (Eur J Med Chem, 2017).

Key:
Rattus norvegicus [1] = assay: In vivo inhibition of rat COX-2 assessed as decrease in plasma PGE2 level by EIA relative to control; assay type: functional
In short: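 Plasma from heparinized rat blood, spun at 12,000 g for 2 min, then frozen until use. PGE2 measured by competitive enzyme immunoassay with a monoclonal anti-PGE2 antibody at room temperature, read at 405 nm. Expressed as % inhibition ± SEM.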

Rattus norvegicus [2] = assay: Antiinflammatory activity in sc dosed Sprague-Dawley rat assessed as inhibition of cotton pellet-induced granuloma after 7 days; assay type: functional
In short: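 Adult male Sprague-Dawley rats, 120-140 g, six per group, acclimated one week. Cotton pellets (35 ± 1 mg) soaked with 0.01 mmol compound in chloroform, dried, then loaded with penicillin G/dihydrostreptomycin. Two pellets implanted subcutaneously, one per axilla, under mild anesthesia. Pellets with granuloma removed at day 7, dried 48 h at 60 °C and weighed. ED50 from dose-response at 4, 7, 10 and 15 µmol.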

Rattus norvegicus [3] = assay: Ulcerogenicity in albino rat assessed as at 30 umol/kg, po administered daily for 3 successive days in two equal doses at 0 and 12 hrs measured at 6 hrs post last dose by magnifying lens based assay relative to control; assay type: toxicity, organism-based; conditions: in vivo
In short: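 Male albino rats, 100-120 g, fasted 12 h, six per group. Compound given orally at 30 µmol/kg/day as two equal doses at 0 and 12 h for three days. Controls got 1% gum acacia. Killed 6 h after last dose. Stomach opened along the greater curvature, washed with cold saline and examined under a magnifying lens for hyperemia, hemorrhage, erosion or ulcer. % ulceration = ulcer-bearing animals ×100/group total.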

Rattus norvegicus [4] = assay: Antiinflammatory activity in albino rat assessed as protection against carrageenan-induced paw edema at 10 umol/kg, sc pretreated for 1 hr followed by carrageenan challenge measured after 4 hrs by plethysmometer (reference value: 0%); assay type: functional
In short: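 Male albino rats, 120-150 g, six per group. Compound in DMSO given subcutaneously at 10 µmol/kg 1 h before subplantar injection of 2% carrageenan in 0.9% saline. Controls got DMSO alone. Paw volume read by plethysmometer right after carrageenan and 4 h later. % protection = (Vc−Vd)×100/Vc from the 0–4 h increase. Mean ± SEM, Student's t-test.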

[5] = Inhibition of dog kidney microsomal COX assessed as PGE2 level using arachidonic acid as substrate preincubated for 5 to 15 mins followed by substrate addition measured after 40 mins by radio immunoassay; parameters: species or system Canis lupus familiaris
In short: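 Dog kidney microsomes: tissue homogenized and sonicated in phosphate buffer pH 7.1 with EDTA/PMSF, 100,000g pellet collected. Arachidonic acid added, 40 min at room temperature. Stopped with 1 N HCl, neutralized, PGE2 by radioimmunoassay. COX activity = PGE2 with arachidonic acid minus ethanol vehicle. IC50 from three separate experiments, mean ± SEM.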

Cyclooxygenase = target: T1, Cyclooxygenase (Rattus norvegicus, UniProt P35355+Q63921); assay: Inhibition of rat kidney microsomal COX assessed as PGE2 level using arachidonic acid as substrate preincubated for 5 to 15 mins followed by substrate addition measured after 40 mins by radio immunoassay
T1 sequence (P35355 whole entry): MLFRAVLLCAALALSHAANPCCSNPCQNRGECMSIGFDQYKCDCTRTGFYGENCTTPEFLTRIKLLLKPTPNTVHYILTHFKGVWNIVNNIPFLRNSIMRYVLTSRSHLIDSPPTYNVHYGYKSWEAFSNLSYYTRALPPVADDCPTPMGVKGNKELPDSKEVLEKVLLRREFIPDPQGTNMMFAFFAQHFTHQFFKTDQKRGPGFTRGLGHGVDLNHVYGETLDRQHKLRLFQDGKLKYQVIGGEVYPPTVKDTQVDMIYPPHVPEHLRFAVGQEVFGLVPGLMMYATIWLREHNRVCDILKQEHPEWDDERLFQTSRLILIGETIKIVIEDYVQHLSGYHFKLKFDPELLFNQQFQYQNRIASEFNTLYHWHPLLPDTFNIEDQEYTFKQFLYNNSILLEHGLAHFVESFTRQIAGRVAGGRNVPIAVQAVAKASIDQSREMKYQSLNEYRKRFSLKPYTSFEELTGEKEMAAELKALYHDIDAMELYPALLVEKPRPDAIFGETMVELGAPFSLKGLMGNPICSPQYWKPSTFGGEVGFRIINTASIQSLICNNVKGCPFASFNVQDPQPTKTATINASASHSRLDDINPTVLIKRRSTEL
T1 sequence (Q63921 whole entry): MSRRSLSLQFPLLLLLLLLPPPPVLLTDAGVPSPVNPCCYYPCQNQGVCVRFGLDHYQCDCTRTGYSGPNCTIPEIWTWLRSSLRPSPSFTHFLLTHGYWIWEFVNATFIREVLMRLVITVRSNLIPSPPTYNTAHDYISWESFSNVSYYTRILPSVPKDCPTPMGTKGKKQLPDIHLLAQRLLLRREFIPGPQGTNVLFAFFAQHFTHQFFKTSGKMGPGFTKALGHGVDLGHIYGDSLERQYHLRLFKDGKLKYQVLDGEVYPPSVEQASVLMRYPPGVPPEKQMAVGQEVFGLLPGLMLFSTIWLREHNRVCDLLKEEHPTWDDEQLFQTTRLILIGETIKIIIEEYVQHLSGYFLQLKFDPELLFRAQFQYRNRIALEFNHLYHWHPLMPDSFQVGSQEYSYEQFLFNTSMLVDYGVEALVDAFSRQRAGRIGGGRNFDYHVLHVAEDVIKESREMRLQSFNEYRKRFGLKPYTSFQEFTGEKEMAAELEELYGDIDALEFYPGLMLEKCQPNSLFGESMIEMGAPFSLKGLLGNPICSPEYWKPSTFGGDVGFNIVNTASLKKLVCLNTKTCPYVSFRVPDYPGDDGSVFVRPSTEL

| IC50 [5] [nM] | IC50 (Cyclooxygenase) [nM] | Compound | inhibition (INH) (Rattus norvegicus [1]) [%] | ED50 (Rattus norvegicus [2]) [µmol] | Activity (Rattus norvegicus [3]) [%] | Activity (Rattus norvegicus [4]) [%] |
| --- | --- | --- | --- | --- | --- | --- |
| 61 | 128 | COc1ccc2c(c1)c1c(n2S(=O)(=O)c2ccc(Cl)cc2)CC(C)(C)CC1=O | 82.16 | 26.88 | 20.12 | 80.67 |
| 77 | 132 | COc1ccc2c(c1)c1c(n2Cc2ccc(Cl)cc2)CC(C)(C)CC1=O | 81.16 | 17.27 | 11.2 | 80.36 |
| 45 | 93 | CS(=O)(=O)c1ccc2c(c1)c1c(n2Cc2ccc(Cl)cc2)CCCC1=O | 86.39 | 19.2 | 5.4 | 83.1 |
| 80 | 141 | COc1ccc2c(c1)c1c(n2C(=O)c2ccc(Cl)cc2)CC(C)(C)CC1=O | 80.24 | 28.27 | 13.18 | 79.66 |

Continued, molecule first:

| Compound | IC50 [5] [nM] | IC50 (Cyclooxygenase) [nM] | inhibition (INH) (Rattus norvegicus [1]) [%] | ED50 (Rattus norvegicus [2]) [µmol] | Activity (Rattus norvegicus [3]) [%] | Activity (Rattus norvegicus [4]) [%] |
| --- | --- | --- | --- | --- | --- | --- |
| COc1ccc2c(c1)c(CC(=O)O)c(C)n2C(=O)c1ccc(Cl)cc1 [INDOMETHACIN] | – | – | 98.29 | 9.568 | – | – |
| CS(=O)(=O)c1ccc2c(c1)c1c(n2C(=O)c2ccc(Cl)cc2)CCCC1 | 56 | 116 | 83.19 | 25.67 | 12.45 | 80.97 |
| CS(=O)(=O)c1ccc2c(c1)c1c(n2S(=O)(=O)c2ccc(Cl)cc2)CCCC1=O | 53 | 104 | 84.11 | 22.33 | 11.29 | 81.88 |
| CS(=O)(=O)c1ccc2c(c1)c1c(n2S(=O)(=O)c2ccc(Cl)cc2)CCCC1 | 40 | 79 | 88.2 | 18.67 | 2.9 | 85.32 |
| CS(=O)(=O)c1ccc2c(c1)c1c(n2Cc2ccc(Cl)cc2)CCCC1 | 39 | 56 | 89.43 | 14.56 | 4.48 | 87.55 |
| CS(=O)(=O)c1ccc2c(c1)c1c(n2C(=O)c2ccc(Cl)cc2)CCCC1=O | 34 | 48 | 91.29 | 12.38 | 3.28 | 88.06 |
| Cc1ccc(-c2cc(C(F)(F)F)nn2-c2ccc(S(N)(=O)=O)cc2)cc1 [CELECOXIB] | 112 | – | 77.25 | 86.11 | 2.11 | 96.73 |
